Consider 9 compounds from ChEMBL document CHEMBL4270486, “Anti-inflammatory Activity of Natural Geranylated Flavonoids: Cyclooxygenase and Lipoxygenase Inhibitory Properties and Proteomic Analysis” (J Nat Prod, 2017).

pIC50: −log10 of the molar value. Active and inactive are the calls of the source. The rule behind the calls is not given here.

Data set [1] deals with T1, Prostaglandin G/H synthase 1 (Ovis aries, UniProt P05979).
T1 sequence (P05979 whole entry): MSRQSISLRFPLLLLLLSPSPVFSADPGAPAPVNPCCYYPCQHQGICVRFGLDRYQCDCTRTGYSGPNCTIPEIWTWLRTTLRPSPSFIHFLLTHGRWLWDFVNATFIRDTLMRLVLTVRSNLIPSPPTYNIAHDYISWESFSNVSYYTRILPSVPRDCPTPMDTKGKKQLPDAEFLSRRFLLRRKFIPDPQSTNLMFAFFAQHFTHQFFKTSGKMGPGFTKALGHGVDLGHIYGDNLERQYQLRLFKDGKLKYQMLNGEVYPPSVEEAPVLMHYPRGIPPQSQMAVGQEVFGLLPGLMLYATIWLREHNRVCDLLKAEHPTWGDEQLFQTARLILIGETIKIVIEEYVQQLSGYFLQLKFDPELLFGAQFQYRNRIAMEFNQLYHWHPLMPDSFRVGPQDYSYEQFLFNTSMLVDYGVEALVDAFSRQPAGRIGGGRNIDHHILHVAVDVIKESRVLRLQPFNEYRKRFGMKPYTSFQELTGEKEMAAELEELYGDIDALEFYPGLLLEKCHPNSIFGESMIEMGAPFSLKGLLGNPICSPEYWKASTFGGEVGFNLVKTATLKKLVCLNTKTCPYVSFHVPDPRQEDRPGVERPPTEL
Nature of the data set: Inhibition of ram seminal vesicle COX1 assessed as reduction in PGE2 formation pre-incubated for 5 mins before arachidonic acid addition and measured after 20 mins by ELISA. In short, it runs like this: (§1)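 COX-1 from ram seminal vesicles (1 unit) or human recombinant COX-2 (0.5 unit) in 100 mM Tris pH 8.0 with 5 μM hematin, 18 mM L-epinephrine and 50 μM Na2EDTA. Compound in DMSO preincubated 5 min at room temperature. Arachidonic acid added, 20 min at 37 °C, stopped with formic acid. PGE2 by ELISA (A405).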
(In general: ELISA stands for enzyme-linked immunosorbent assay.)

Data set [2] has as its target T2, Prostaglandin G/H synthase 2 (Homo sapiens, UniProt P35354).
T2 sequence (P35354 whole entry): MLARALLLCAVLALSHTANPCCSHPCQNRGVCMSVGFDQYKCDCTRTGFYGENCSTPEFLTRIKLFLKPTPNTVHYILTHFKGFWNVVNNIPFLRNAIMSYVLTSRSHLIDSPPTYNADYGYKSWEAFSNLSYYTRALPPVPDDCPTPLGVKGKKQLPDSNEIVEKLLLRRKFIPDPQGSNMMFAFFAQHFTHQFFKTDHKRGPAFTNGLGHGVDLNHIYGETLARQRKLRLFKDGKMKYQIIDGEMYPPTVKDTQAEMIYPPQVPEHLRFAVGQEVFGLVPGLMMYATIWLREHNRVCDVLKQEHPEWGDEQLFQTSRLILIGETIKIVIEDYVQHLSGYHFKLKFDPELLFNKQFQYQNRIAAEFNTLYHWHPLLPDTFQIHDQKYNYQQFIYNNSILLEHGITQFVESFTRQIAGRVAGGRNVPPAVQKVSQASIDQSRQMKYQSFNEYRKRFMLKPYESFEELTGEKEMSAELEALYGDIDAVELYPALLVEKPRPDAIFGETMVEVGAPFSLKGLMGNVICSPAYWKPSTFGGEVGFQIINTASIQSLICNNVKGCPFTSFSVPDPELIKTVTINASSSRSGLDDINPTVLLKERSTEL
Nature of the data set: Inhibition of human recombinant COX2 assessed as reduction in PGE2 formation pre-incubated for 5 mins before arachidonic acid addition and measured after 20 mins by ELISA.

For data set [3], the target named is T3, Prostaglandin G/H synthase 2 (Homo sapiens) (UniProt P35354).
T3 sequence (whole entry): T2 sequence (P35354 whole entry)
Briefly: Inhibition of human recombinant COX2 assessed as reduction in PGE2 formation at 20 uM pre-incubated for 5 mins before arachidonic acid addition and measured after 20 mins by ELISA. The gist of the method:
as §1

The nature of data set [4]: Selectivity index, ratio of IC50 for ram seminal vesicle COX1 to IC50 for human recombinant COX2.
Data set [5] addresses T4, Polyunsaturated fatty acid 5-lipoxygenase (Homo sapiens) (UniProt P09917).
T4 sequence (whole entry): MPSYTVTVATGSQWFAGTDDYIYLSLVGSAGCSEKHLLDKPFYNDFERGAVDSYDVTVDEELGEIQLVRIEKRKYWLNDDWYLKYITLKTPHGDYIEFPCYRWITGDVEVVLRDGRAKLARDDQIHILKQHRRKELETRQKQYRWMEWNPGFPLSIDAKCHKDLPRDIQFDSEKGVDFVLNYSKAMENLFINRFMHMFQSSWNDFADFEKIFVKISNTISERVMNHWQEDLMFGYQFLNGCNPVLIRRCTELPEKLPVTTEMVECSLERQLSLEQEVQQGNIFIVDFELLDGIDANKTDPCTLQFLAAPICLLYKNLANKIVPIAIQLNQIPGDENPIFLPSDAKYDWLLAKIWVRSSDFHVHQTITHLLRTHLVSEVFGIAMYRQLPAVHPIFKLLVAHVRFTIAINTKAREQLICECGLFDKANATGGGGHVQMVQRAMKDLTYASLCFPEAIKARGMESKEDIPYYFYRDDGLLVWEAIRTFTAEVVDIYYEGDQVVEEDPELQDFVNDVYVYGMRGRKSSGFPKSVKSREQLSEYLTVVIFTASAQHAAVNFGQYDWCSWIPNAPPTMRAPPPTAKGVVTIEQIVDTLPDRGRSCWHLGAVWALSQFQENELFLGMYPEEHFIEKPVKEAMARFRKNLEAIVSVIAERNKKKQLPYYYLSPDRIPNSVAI
Nature of the data set: Inhibition of human recombinant 5-LOX assessed as reduction in leukotriene B4 production at 20 uM pre-incubated for 10 mins before arachidonic acid addition and measured after 10 mins by ELISA. The gist of the method: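 Human recombinant 5-LOX, 1 unit/reaction, in PBS pH 7.4 containing 1 mM Na2EDTA and 200 μM ATP. Test compound in DMSO incubated 10 min at 4 °C. Reaction started with CaCl2 and arachidonic acid, 10 min at 37 °C, stopped with formic acid. LTB4 measured by ELISA (A405). […] Screening at 20 μM; ≥3 experiments, duplicate wells.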

In data set [6] the target is T5, Polyunsaturated fatty acid 5-lipoxygenase (Homo sapiens, UniProt P09917).
T5 sequence (P09917 whole entry): T4 sequence (whole entry)
Nature of the data set: Inhibition of human recombinant 5-LOX assessed as reduction in leukotriene B4 production pre-incubated for 10 mins before arachidonic acid addition and measured after 10 mins by ELISA. In short, it runs like this: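 Human recombinant 5-LOX, 1 unit/reaction, in PBS pH 7.4 containing 1 mM Na2EDTA and 200 μM ATP. Test compound in DMSO incubated 10 min at 4 °C. Reaction started with CaCl2 and arachidonic acid, 10 min at 37 °C, stopped with formic acid. LTB4 measured by ELISA (A405). Screening at 20 μM; ≥3 experiments, duplicate wells.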

The target of data set [7] is T4, Polyunsaturated fatty acid 5-lipoxygenase (Homo sapiens). Briefly: Potency index, ratio of IC50 for zileuton to IC50 for test compound fior inhibition of human recombinant 5-LOX assessed as reduction in leukotriene B4 production pre-incubated for 10 mins before arachidonic acid addition and measured after 10 mins by ELISA.
The test system of data set [8] is THP-1. Nature of the data set: Increase in COX2 protein expression in LPS-stimulated human THP1 cells at 2 uM by proteomic analysis relative to untreated control. The class given is functional. The gist of the method:
(§2)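 THP-1 monocytes in RPMI 1640 with 10% FBS and 2 mM L-glutamine, differentiated to macrophages with phorbol myristate acetate, then 24 h serum-free. Pretreatment 1 h with compound in DMSO (2 μM final) or DMSO alone, then LPS (E. coli 0111:B4, 1.0 μg/mL) for 24 h. Filter-aided trypsin digestion, iTRAQ 4-plex labelling, LC-MS/MS. Five biological replicates pooled per group.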

Data set [9] has as its system THP-1. Briefly: Inhibition of LPS-induced increase in TNFalpha protein expression in LPS-stimulated human THP1 cells at 2 uM by proteomic analysis relative to untreated control. The class given is functional, cell-based. The gist of the method: as §2
Data set [10] concerns THP-1. Briefly: Inhibition of LPS-induced increase in IL1 protein expression in LPS-stimulated human THP1 cells at 2 uM by proteomic analysis relative to untreated control. The class given is functional, cell-based. The gist of the method:
as §2

The subject of data set [11] is THP-1. Briefly: Inhibition of LPS-induced increase in CCL1 protein expression in LPS-stimulated human THP1 cells at 2 uM by proteomic analysis relative to untreated control. The class given is functional, cell-based. In short, it runs like this:
as §2

Data set [12] concerns THP-1. Nature of the data set: Inhibition of LPS-induced increase in CCL5 protein expression in LPS-stimulated human THP1 cells at 2 uM by proteomic analysis relative to untreated control. It is filed as functional, cell-based. The gist of the method: as §2
Data set [13] relates to THP-1. Nature of the data set: Inhibition of LPS-induced increase in CXCL1 protein expression in LPS-stimulated human THP1 cells at 2 uM by proteomic analysis relative to untreated control. The class given is functional, cell-based. The gist of the method: as §2
In data set [14] the test system is THP-1. Nature of the data set: Inhibition of LPS-induced decrease in VIP2 protein expression in LPS-stimulated human THP1 cells at 2 uM by proteomic analysis relative to untreated control. It is filed as functional, cell-based. In short, it runs like this: as §2
Data set [15] concerns THP-1. Briefly: Increase in COX2 protein expression in human THP1 cells at 2 uM by proteomic analysis relative to untreated control. The class given is ADME, cell-based. Particulars: thp-1, 2 µM. The gist of the method:
as §2

Data set [16] concerns THP-1. Nature of the data set: Increase in RNF207 protein expression in human THP1 cells at 2 uM by proteomic analysis relative to untreated control. Particulars: read-out: FC. The class given is ADME, cell-based. In short, it runs like this: as §2
Data set [17] deals with THP-1. Briefly: Increase in TX1B3 protein expression in human THP1 cells at 2 uM by proteomic analysis relative to untreated control. It is filed as ADME, cell-based. As to conditions: read-out: FC. In short, it runs like this:
as §2

One may read the pIC50 as the negative decadic logarithm of the IC50, by convention in mol/L. As to `CC(C)=CCC/C(C)=C/Cc1c(O)cc2c(c1O)C(=O)C[C@@H](c1ccc(O)cc1)O2` [BONANNIONE A], the results for the pIC50 in [1] and in data set [2] were 5.43 and 5.22, respectively. Also, the inhibition result in data set [3] was “Active”. In addition, the Ratio IC50 in data set [4] is 0.62.
The corresponding values for `COc1cc([C@@H]2CC(=O)c3c(cc(O)c(C/C=C(\C)CCC=C(C)C)c3O)O2)cc(O)c1OC` are 5.38, 5.19, “Active” and 0.66.
As for `COc1cc([C@@H]2CC(=O)c3c(cc(O)c(C/C=C(\C)CCC=C(C)C)c3O)O2)cc(O)c1O`, the results for the pIC50 in data set [1], in [2] and in [6] were 5.48, 4.97 and 7.22, respectively. Also, the inhibition result in [3] and in data set [5] was “Active” each time. Also, the Ratio IC50 in data set [4] is 0.31; in data set [7], 10.
As to `COc1cc([C@@H]2CC(=O)c3c(cc(O)c(C/C=C(\C)CCC=C(C)C)c3O)O2)cc(OC)c1O`, the inhibition entry in data set [5] is “Active”. Also, the pIC50 in data set [6] is 6.42.
Taken in the same sequence, the figures for `CC(C)=CCCC1(C)C=Cc2c(cc3c(c2O)C(=O)C[C@@H](c2cc(O)cc(O)c2)O3)O1` (some centres not stated) were “Active” and 6.46.
On to `COc1cc([C@@H]2CC(=O)c3c(cc4c(c3O)C=CC(C)(CCC=C(C)C)O4)O2)ccc1O` (some centres not stated), for which the pIC50 in data set [1] was 4.58; in data set [2], 5.02. The inhibition result in [3] was “Active”. Further, in [4], the Ratio IC50 was determined as 2.8.
Turning to `COc1cc(C2CC(=O)c3c(cc4c(c3O)C=CC(C)(CCC=C(C)C)O4)O2)cc(OC)c1O` (configuration not stated), the inhibition entry in data set [5] is “Active”. Also, in data set [6], the pIC50 is 6.43.
The corresponding values for `CC(C)=CCC/C(C)=C/Cc1c(O)cc2occc(=O)c2c1O` are “Active” and 5.61.
For the compound `CC(C)=CCC/C(C)=C/Cc1c(O)cc2c(c1O)C(=O)C[C@@H](c1ccc(O)c(O)c1)O2` [NYMPHAEOL A], the “fold change (FC)” value in the data set on THP-1 [8] worked out at 1.55. For the same compound, the figures for the pIC50 in data set [1], in data set [2] and in data set [6] were 5.74, 5.38 and 7.30, respectively. The inhibition result (in [3]; in data set [5]; with THP-1 [9]; with THP-1 [10]; in the data set with THP-1 [11]; in the data set with THP-1 [12]) was “Active” in each case. For the same compound, the inhibition result in the data set on THP-1 [13] and in the data set with THP-1 [14] was “Active” each time. In the data set with THP-1 [15], the Activity entry is on record as “Non-Toxic”. Moreover, the fold induction at 2 µM in the data set with THP-1 [16] was 2.09; in the data set with THP-1 [17], 1.88.
